Source: ChEMBL document CHEMBL1156077, “Piperazinyl-glutamate-pyrimidines as potent P2Y12 antagonists for inhibition of platelet aggregation” (Bioorg Med Chem Lett, 2009)
Activity calls are given as the source filed them. The rule behind the calls is not given here.

Key:
P2Y purinoceptor 12 [1] = molecular target: T1, P2Y purinoceptor 12 (Homo sapiens, UniProt Q9H244); assay: Binding affinity at human recombinant P2Y12 receptor expressed in CHO cells by radioligand binding assay in presence of 0.4% human serum albumin; type: cell-based
T1 sequence (Q9H244 whole entry): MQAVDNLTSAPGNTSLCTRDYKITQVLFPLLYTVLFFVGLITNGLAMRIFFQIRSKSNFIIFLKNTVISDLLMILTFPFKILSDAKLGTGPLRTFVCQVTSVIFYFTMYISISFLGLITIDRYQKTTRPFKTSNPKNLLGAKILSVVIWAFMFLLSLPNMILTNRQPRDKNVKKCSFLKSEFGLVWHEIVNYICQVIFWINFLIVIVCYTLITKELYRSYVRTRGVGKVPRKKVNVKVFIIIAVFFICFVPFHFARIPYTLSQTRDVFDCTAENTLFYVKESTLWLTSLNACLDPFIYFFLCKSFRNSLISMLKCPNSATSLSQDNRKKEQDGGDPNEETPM
In short: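 Membranes from CHO cells transfected with a synthetic human P2Y12 gene, with 0.4% human serum albumin added to the binding buffer (50 mM Tris, 100 mM NaCl, 1 mM EDTA). Seven-point threefold dilutions were run in triplicate, 1 h at room temperature, then filtered. Ki from IC50 by Cheng-Prusoff.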

[2] = Selectivity for human P2Y12 receptor over P2Y13
P2Y purinoceptor 12 [3] = molecular target: T1, P2Y purinoceptor 12; assay: Binding affinity at human recombinant P2Y12 receptor expressed in CHO cells by radioligand binding assay; type: cell-based
In short: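 Washed membranes from CHO cells transfected with synthetic human P2Y12 gene. Compounds as 7-point threefold dilutions, triplicate, 1 h at room temperature. Nonspecific binding defined with 300 nM 2-MeSADP. Filtered, washed with ice-cold Tris pH 7.4. Single-site fit; IC50 converted to Ki by Cheng–Prusoff, geometric mean of n≥2.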

[4] = Selectivity for human P2Y12 receptor over P2Y1

SMILES: CCCCCOC(=O)N1CCN(C(=O)[C@H](CCC(=O)O)NC(=O)c2cc(SCC(F)(F)F)nc(-c3ccccc3)n2)CC1
- Activity (P2Y purinoceptor 12 [1]): inactive
- fold change (FC) [2]: > 340
- Ki (P2Y purinoceptor 12 [3]): 22 nM
- fold change (FC) [4]: > 340
